28 molecules from ChEMBL document CHEMBL3228037, “Syntheses and antiinflammatory actions of 4,5,6,7-tetrahydroindazole-5-carboxylic acids” (J Med Chem, 1979) can be followed below.

The test system of series [1] is Rattus norvegicus. The series is described as follows: Ulcerogenic activity in po dosed rat assessed as induction of lesions in gastric mucosa measured after 24 hrs. The note with it: in vivo. It is filed as toxicity, organism-based. The essentials:
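Compounds were suspended in 0.2% carboxymethylcellulose and given orally to seven male rats per dose, at five or more doses; controls got vehicle alone. Rats were killed 24 h later, and gastric lesions (hemorrhage, erosion, ulcer) were counted blind. MUD, the dose giving two lesions, was calculated graphically.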

Series [2] deals with Mus musculus. The series is described as follows: Analgesic activity in po dosed mouse assessed as inhibition of acetic acid-induced writhing. In kind it is functional. The essentials: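 Acetic acid writhing test after Koster, using 10 male mice per dose.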
(In general: In writhing tests, fewer writhes than in controls are read as antinociception.)

Series [3] concerns Rattus norvegicus. The series is described as follows: Antiinflammatory activity in rat assessed as inhibition of carrageenan-induced paw edema at 25 mg/kg, po preincubated for 1 hr followed by carrageenan challenge relative to control. It is filed as functional. The essentials: (§1)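 Winter carrageenan edema screen in rats. Compound was given orally as a suspension in 0.5% CMC at 100 and/or 25 mg/kg. One hour later, 1% carrageenan solution was injected into the hind paw.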

Series [4] concerns Rattus norvegicus. Put plainly: Antiarthritic activity in po dosed rat assessed as reduction of adjuvant-induced foot volume administered as qd for 14 days starting on day 14 after adjuvant inoculation measured on day 28. It is filed as functional. The essentials:
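Rats with established adjuvant arthritis (Newbould method) were dosed orally once daily for 14 days, starting on day 14 after adjuvant inoculation. Foot swelling was measured as volume. ED50 was estimated from the dose-response curve.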

Series [5] has as its system Rattus norvegicus. Put plainly: Antiinflammatory activity in po dosed rat assessed as inhibition of carrageenan-induced paw edema preincubated for 1 hr followed by carrageenan challenge relative to control. In kind it is functional. The essentials: (§2)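 Winter carrageenan paw edema in rats. Oral dosing as a suspension in 0.5% CMC was followed 1 h later by 1% carrageenan injected into the hind paw. Several doses were tested, and ED50 was read from the dose-response curve.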
In general terms: In the carrageenan paw model, swelling and tenderness develop within hours.

The test system of series [6] is Rattus norvegicus. The series is described as follows: Antiinflammatory activity in rat assessed as inhibition of carrageenan-induced paw edema at 10 mg/kg, po preincubated for 1 hr followed by carrageenan challenge relative to control. In kind it is functional. The method, boiled down: as §2
Series [7] relates to Rattus norvegicus. Put plainly: Antiinflammatory activity in rat assessed as inhibition of carrageenan-induced paw edema at 100 mg/kg, po preincubated for 1 hr followed by carrageenan challenge relative to control. It is filed as functional. The method, boiled down:
as §1

For series [8], the system named is Rattus norvegicus. The series is described as follows: Antiinflammatory activity in rat assessed as inhibition of carrageenan-induced paw edema at 3 mg/kg, po preincubated for 1 hr followed by carrageenan challenge relative to control. It is filed as functional. The essentials: as §2
Series [9] has as its system Rattus norvegicus. The series is described as follows: Antiinflammatory activity in rat assessed as inhibition of carrageenan-induced paw edema at 50 mg/kg, po preincubated for 1 hr followed by carrageenan challenge relative to control. It is filed as functional. The method, boiled down:
as §2

Series [10] relates to Rattus norvegicus. Put plainly: Antiinflammatory activity in rat assessed as inhibition of carrageenan-induced paw edema at 2.5 mg/kg, po preincubated for 1 hr followed by carrageenan challenge relative to control. In kind it is functional. The essentials:
as §2

One may read the ED50 as the dose that gives a 50% effect, or the effect in half of the subjects. Usually inhibition in vivo stands for the relative decrease from the control value, in per cent. As for `O=C(O)C1CCc2c(cnn2-c2ccc(Cl)cc2)C1` (centres undefined), the MUD in series [1] was 70 mg/kg. The ED50 in [2] is 7 mg/kg; in [4], 6.4 mg/kg; in series [5] it was 17 mg/kg. For the same molecule, the inhibition in vivo at 25 mg/kg in series [3] is 39.4%. Further, in [6], the inhibition in vivo at 10 mg/kg was 39.4%.

As for `O=C(O)C1CCc2nn(-c3cccc(C(F)(F)F)c3)cc2C1` (centres undefined), in [7], the inhibition in vivo at 100 mg/kg came out at 14.8%.

As to `O=C(O)C1CCc2c(cnn2-c2cccc(F)c2)C1` (centres undefined), in series [3], the inhibition in vivo at 25 mg/kg amounted to 38.2%.

On to `O=C(O)c1nn(-c2ccc(Cl)cc2)c2c1CC(C(=O)O)CC2` (centres undefined), for which the inhibition in vivo at 100 mg/kg in series [7] stood at 0%.

Consider `O=C(O)C1CCc2nn(-c3cccc4ccccc34)cc2C1` (centres undefined), for which the inhibition in vivo at 25 mg/kg in series [3] is 0%.

As for `O=C(O)C1CCc2c(cnn2-c2ccccn2)C1` (centres undefined), the inhibition in vivo at 25 mg/kg in series [3] stood at 57.9%.

Consider `O=C(O)C1CCc2c(cnn2-c2cccc(C(F)(F)F)c2)C1` (centres undefined), for which the inhibition in vivo at 25 mg/kg in series [3] amounted to 35.6%.

For the molecule `O=C(O)c1ccccc1Nc1cccc(C(F)(F)F)c1` [FLUFENAMIC ACID], in series [1], the MUD was found to be 50 mg/kg. The ED50 worked out at 160 mg/kg in series [2], 5.1 mg/kg in [4] and 20 mg/kg in series [5].

Regarding `O=C(O)C1CCc2nn(Cc3ccccc3)cc2C1` (centres undefined), in series [7], the inhibition in vivo at 100 mg/kg is 3.7%.

In the case of `Cc1ccccc1-n1cc2c(n1)CCC(C(=O)O)C2` (centres undefined), in [7], the inhibition in vivo at 100 mg/kg was determined as 38%.

Regarding `COc1ccc(-n2ncc3c2CCC(C(=O)O)C3)cc1` (centres undefined), in series [3], the inhibition in vivo at 25 mg/kg stood at 9.8%.

Regarding `O=C(O)C1CCc2c(cnn2-c2ccc(O)cc2)C1` (centres undefined), in [7], the inhibition in vivo at 100 mg/kg amounted to 14.7%.

`Cc1ccc(-n2cc3c(n2)CCC(C(=O)O)C3)cc1` (centres undefined): the inhibition in vivo at 100 mg/kg in series [7] stood at 10.8%.

`Cc1ccc(-n2nc(C(=O)O)c3c2CCC(C(=O)O)C3)cc1` (centres undefined): the inhibition in vivo at 100 mg/kg in [7] was 0%.

Regarding `O=C(O)C1CCc2c(cnn2Cc2ccccc2)C1` (centres undefined), in series [3], the inhibition in vivo at 25 mg/kg was found to be 15.9%.

With `O=C(O)c1nn(-c2cccc(C(F)(F)F)c2)c2c1CC(C(=O)O)CC2` (centres undefined), the inhibition in vivo at 100 mg/kg in series [7] came to 0%.

On to `O=C(O)c1nn(-c2ccccc2)c2c1CC(C(=O)O)CC2` (centres undefined), for which, in series [7], the inhibition in vivo at 100 mg/kg turned out to be 0%.

Take `O=C(O)C1CCc2nn(-c3ccccc3)cc2C1` (centres undefined): in series [7], the inhibition in vivo at 100 mg/kg is 36.4%.

For `COc1ccc2c(c1)c(CC(=O)O)c(C)n2C(=O)c1ccc(Cl)cc1` [INDOMETHACIN], the MUD in [1] was 5.6 mg/kg. The values for the ED50 in series [2], in series [4] and in series [5] were 6.3 mg/kg, 0.3 mg/kg and 3.8 mg/kg, respectively. Besides, in [8], the inhibition in vivo at 3 mg/kg came to 35.5%.

On to `O=C(O)C1CCc2nn(-c3ccc(Cl)cc3)cc2C1` (centres undefined), for which the inhibition in vivo at 100 mg/kg in series [7] came out at 17.9%.

For `O=C(O)C1CCc2c(cnn2-c2cccc3ccccc23)C1` (centres undefined), the inhibition in vivo at 25 mg/kg in series [3] stood at 13.1%.

With `O=C(O)C1CCc2nn(-c3ccccn3)cc2C1` (centres undefined), in series [7], the inhibition in vivo at 100 mg/kg came to 11.5%.

Regarding `Cc1ccc(-n2ncc3c2CCC(C(=O)O)C3)cc1` (centres undefined), the inhibition in vivo at 25 mg/kg in series [3] is 38.7%.

Regarding `COc1ccc(-n2cc3c(n2)CCC(C(=O)O)C3)cc1` (centres undefined), the inhibition in vivo at 100 mg/kg in series [7] came to 6%.

As to `O=C(O)C1CCc2c(cnn2-c2ccncc2)C1` (centres undefined), in series [3], the inhibition in vivo at 25 mg/kg was found to be 13.4%.

Take `Cc1ccccc1-n1ncc2c1CCC(C(=O)O)C2` (centres undefined): the inhibition in vivo at 25 mg/kg in series [3] was found to be 0%.

For the molecule `CCCCC1C(=O)N(c2ccccc2)N(c2ccccc2)C1=O` [PHENYLBUTAZONE], the MUD in series [1] was found to be 90 mg/kg. Further, the 50% effective dose (ED50) was determined as 810 mg/kg in series [2], 12 mg/kg in [4] and 78 mg/kg in series [5]. For the same molecule, the inhibition in vivo at 50 mg/kg in series [9] was found to be 43.4%.

For `O=C(O)C1CCc2c(cnn2-c2ccccc2)C1` (centres undefined), in series [1], the MUD amounted to 20 mg/kg. The median effective dose (ED50) was 4.7 mg/kg in series [2], 1.5 mg/kg in series [4] and 3.5 mg/kg in [5]. Besides, the inhibition in vivo at 2.5 mg/kg in series [10] is 40.6%. In addition, in series [6], the inhibition in vivo at 10 mg/kg was determined as 72.6%.
